Assay outcomes deposited in PubChem BioAssay by several laboratories.
In the library only some 1.3% were active in any assay of this set; here they are far more common.
procasp3 activ – procaspase-3 (human) activation; P42574; recombinant procaspase-3 D3A, Ac-DEVD-pNA absorbance 405 nm; activation, % at 8.5 µM; 0.11% of 330,000 active;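 active = activation above the mean of all tested compounds plus 3 SD, cut at about 21% in these data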;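 also: 0% = DMSO alone and 100% = DMSO wells spiked with extra 5 µM PC-3 D3A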
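material = Procaspase-3 D3A mutant | probe or stimulus = Ac-DEVD-pNA | compound = single dose, 8.5 µM nominal compound, 0.8% DMSO | timing = 1 h preincubation, 2 h reaction | measured by = 405 nm absorbance of p-nitroaniline, reads at 0 and 120 min | benchmarks = DMSO-only low control, 5 µM PC-3 D3A high control | repeats = singlicate, each compound tested once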
VLA-4 inh – inhibition in a human VLA-4 binding assay; P13612; 0.2% of 330,000 active; VLA-4 expressing cells, ligand binding flow cytometry; inhibition, % (about 7 µM as worked out from the volumes in the protocol); AID 2557; in the data active = inhibition above about 50%
JMJD2C inh – blocks human GASC-1 demethylase activity. GST-JMJD2C(1-420) H3K9me3 demethylation, DELFIA europium. inhibition, % at 2.35 µM. 0.069% of 330,000 active. AID 2099;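 active = more than half of a compound's replicate wells show inhibition beyond 50%, single wells judged on their own value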;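 also: signal counts dimethyl H3K9 product captured on neutravidin plate; 0% = median of DMSO wells and 100% = 0.3 times that DMSO median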
Target sequence (Q9H3R0 1-420 limits assumed): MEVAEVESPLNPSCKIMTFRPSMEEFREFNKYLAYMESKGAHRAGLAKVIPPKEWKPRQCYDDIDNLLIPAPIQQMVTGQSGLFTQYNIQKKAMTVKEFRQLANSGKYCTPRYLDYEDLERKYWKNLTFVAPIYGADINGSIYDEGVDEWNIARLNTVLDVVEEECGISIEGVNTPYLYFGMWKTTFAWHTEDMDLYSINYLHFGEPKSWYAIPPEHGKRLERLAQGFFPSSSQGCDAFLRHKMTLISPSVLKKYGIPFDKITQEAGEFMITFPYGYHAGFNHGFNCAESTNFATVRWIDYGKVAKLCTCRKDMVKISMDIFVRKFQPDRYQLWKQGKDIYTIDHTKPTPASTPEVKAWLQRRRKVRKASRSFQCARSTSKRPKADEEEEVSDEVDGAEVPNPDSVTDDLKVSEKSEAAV
procasp7 counter – activates human procaspase-7, counter-screen for procaspase-3 activators. P55210. recombinant procaspase-7, Ac-DEVD-pNA absorbance 405 nm; D23A/D198A/D206A triple mutant, cannot self-cleave; scale: DMSO 0, 5 µM enzyme 100. activation, % at 8.5 µM. 0.093% of 330,000 active;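 active = percent activation above the screen-wide mean plus 3 SD, cut at about 25% in these data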
Target sequence (P55210 whole entry D23A/D198A/D206A): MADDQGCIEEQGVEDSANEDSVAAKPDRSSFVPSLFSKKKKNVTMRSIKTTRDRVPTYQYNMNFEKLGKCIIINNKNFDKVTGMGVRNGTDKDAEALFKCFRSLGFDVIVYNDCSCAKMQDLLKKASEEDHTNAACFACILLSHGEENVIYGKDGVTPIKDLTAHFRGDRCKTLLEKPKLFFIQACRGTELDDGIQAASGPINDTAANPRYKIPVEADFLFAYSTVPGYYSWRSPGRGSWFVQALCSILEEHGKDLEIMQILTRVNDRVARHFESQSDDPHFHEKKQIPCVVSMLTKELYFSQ
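System: Procaspase-7 triple mutant (PC-7 D3A); measure: % activation from two-timepoint absorbance difference, scaled to controls; times: 1 h compound preincubation, 2 h substrate cleavage, 25 °C; also added: Ac-DEVD-pNA substrate, 400 µM as added; measured by: Epi-absorbance of released pNA at 405 nm, two timepoints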
Lipid droplet – modulators of hepatic lipid droplet formation. 0.4% of 240,000 active. inhibition, % at 6.5 µM. AML12 mouse hepatocytes, oleate lipid droplets, BODIPY imaging;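 active = lipid droplet intensity inhibited by at least 50%, with more than 500 cells counted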
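Assay system: AML12 hepatocytes (mouse) / Also added: 100 µM oleic acid challenge / Times: overnight treatment with compound plus oleate / Detection: high-content imaging of BODIPY-stained droplets and DAPI nuclei / Evaluation: % inhibition of lipid droplet signal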
GRK2 inh – human GRK2 inhibition via aptamer displacement | bead flow cytometry, FAM-aptamer displacement from GRK2 | inhibition of aptamer binding, % at 10 µM | 0.59% of 330,000 active;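 active = inhibition of aptamer binding above 40%, roughly 3 SD of noise, on plates passing a quality check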;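 also: median bead fluorescence of bound FAM aptamer so fluorescent compounds give negative values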
GRK2 CP1 – human GRK2 inhibition confirmation, cherry pick 1; 4% of 2,000 active; bead-bound GRK2, FAM-aptamer displacement, flow cytometry; shares compounds with GRK2 inh; aptamer displacement, % at 10 µM;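 active = aptamer displacement above 40%, near three times the noise of non-fluorescent compounds, on plates passing quality checks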;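 also: negative values mostly reflect intrinsic compound fluorescence rather than true enhancement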
Aptamer quench – quenches fluorescent RNA aptamer, GRK2 hit artifact; shares compounds with GRK2 inh; Fluorescent RNA aptamer beads, quenching, flow cytometry; stronger effect = higher value; fluorescence change (kMESF span), kMESF (test concentration not listed); 110 tested, under 10 active; AID 504521;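 active = compounds whose bead fluorescence drops by more than 37 kMESF across the dose range, marking them as dye quenchers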
Aptamer quench SP – aptamer fluorescence quenching in GRK2 counter-screen. shares compounds with GRK2 inh. Carboxyfluorescein RNA aptamer on beads, flow cytometry quenching; stronger effect = lower value. fluorescence response (% of DMSO), % at 10 µM. 2,000 tested, under 10 active. AID 504580;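 active = compounds that quench the bead-bound fluorescent RNA probe, cutting fluorescence to under half of the solvent control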;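 also: counterscreen run without GRK2 so only probe quenching by compound is measured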
GRK2 CP2 – confirmation of human GRK2 inhibitors binding RNA aptamer site | AID 504782 | bead-bound GRK2, FAM-aptamer displacement, flow cytometry | shares compounds with GRK2 inh | inhibition of aptamer binding, % at 10 µM | 360 tested, under 10 active;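 active = inhibition of aptamer binding above 40%, about triple the noise seen with nonglowing compounds, on plates passing quality control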;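 also: negative values mostly come from compounds that fluoresce themselves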
FAM quench SP – quenches fluorescent RNA aptamer, GRK2 hit artifact; carboxyfluorescein RNA aptamer beads, flow cytometry quenching; stronger effect = lower value; 360 tested, under 10 active; fluorescence response vs DMSO, % at 10 µM; shares compounds with GRK2 inh;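 active = response vs DMSO under 50%, meaning signal dropped by over half, treated as fluorescence quencher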;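 also: labelled aptamer on streptavidin beads without GRK2 as a quench counter-screen; 100% = bead fluorescence of DMSO wells and lower means quenching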
FAM quench PS1 – quenches fluorescent RNA aptamer, GRK2 hit artifact; Bead-bound FAM RNA aptamer fluorescence quenching, flow cytometry; stronger effect = lower value; fluorescence ratio to DMSO, % at 11.1 µM; shares compounds with GRK2 inh; 35 tested, under 10 active;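 active = compounds that dim the fluorescent label, raw bead signal shifting by over 33 units between lowest and highest dose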
Active calls of the source: *.

Screening CN(C)CC1CCCCC1OC(=O)c1ccc(Cl)cc1 (stereo unspecified) returned procasp3 activ -4, VLA-4 inh 18, JMJD2C inh 6, procasp7 counter -2, Lipid droplet -38 and GRK2 inh 0.
N#Cc1c(-c2ccccc2)cc(-c2ccccc2)[nH]c1=O was read as procasp3 activ -11, VLA-4 inh 3, JMJD2C inh 4, procasp7 counter 5, GRK2 inh 60*, GRK2 CP2 4 and FAM quench SP 100.
Screening O=C(COc1cccnc1[N+](=O)[O-])NC1CCS(=O)(=O)C1 (stereo unspecified) returned procasp3 activ 1, VLA-4 inh -4, JMJD2C inh -13, procasp7 counter 2, Lipid droplet 10, GRK2 inh 70*, GRK2 CP2 -43 and FAM quench SP 101.
`Cc1ccc2c(c1)c1nnc(SCC(=O)N3CCN(c4ccc(F)cc4)CC3)nc1n2CC(=O)O` gave procasp3 activ -4, VLA-4 inh 11, JMJD2C inh 27, procasp7 counter 0, Lipid droplet -31, GRK2 inh 100*, GRK2 CP2 2 and FAM quench SP 99.
`O=C(OCC(=O)N1CCN(C(=O)c2ccco2)CC1)c1ccccc1` gave procasp3 activ 2, VLA-4 inh 14, JMJD2C inh 4, procasp7 counter 12, Lipid droplet 5, GRK2 inh 78*, GRK2 CP1 -3 and Aptamer quench SP 111.
Screening CCOP(=O)(NC(c1ccccc1)c1nc2ccccc2[nH]c1=O)OCC (stereo unspecified) returned procasp3 activ -3, VLA-4 inh -5, JMJD2C inh 4, procasp7 counter 0, Lipid droplet 23 and GRK2 inh 1.
`Cc1cc(F)ccc1NC(=O)c1cc(S(=O)(=O)N2CCc3ccccc32)cn1C` gave procasp3 activ 0, VLA-4 inh -4, JMJD2C inh 7, procasp7 counter 5, Lipid droplet -1, GRK2 inh 73*, GRK2 CP1 -4 and Aptamer quench SP 102.
COc1ccc(C(=O)Nc2c(O)ccc3ccccc23)cc1 was read as procasp3 activ -4, VLA-4 inh -6, JMJD2C inh -41, procasp7 counter -9, GRK2 inh 98*, GRK2 CP1 -3 and Aptamer quench SP 95.
Screening O=C(COc1cc(Cl)c(Cl)cc1Cl)N1CCN(c2ccccn2)CC1 returned procasp3 activ 2, VLA-4 inh 12, JMJD2C inh -19, procasp7 counter 6, Lipid droplet -7, GRK2 inh 95*, GRK2 CP1 -2 and Aptamer quench SP 95.
Screening NC(=O)c1ccc(NC(=O)COC(=O)c2cc3c(s2)CCC3)cc1 returned procasp3 activ 3, VLA-4 inh -14, JMJD2C inh -6, procasp7 counter 9, GRK2 inh 52*, GRK2 CP1 25 and Aptamer quench SP 101.
Screening Cc1csc(NC(C)c2nc3cc(C(F)(F)F)ccc3n2CCCO)n1 (stereo unspecified) returned procasp3 activ 6, JMJD2C inh -9 and procasp7 counter -5.
For COc1ccc(S(=O)(=O)N(C)Cc2ccc3c(c2)OCCO3)cc1 the results were procasp3 activ 4, VLA-4 inh -1, JMJD2C inh -6, procasp7 counter -16, GRK2 inh 42*, GRK2 CP1 -3 and Aptamer quench SP 100.
`CN1CCc2nc3sc(C(=O)C45CC6CC(CC(C6)C4)C5)c(N)c3cc2C1` gave procasp3 activ -12, VLA-4 inh -9, procasp7 counter -8, GRK2 inh 51*, GRK2 CP1 -21 and Aptamer quench SP 93.
Screening O=C(NCc1ccccc1)C(c1ccccc1)N(C(=O)c1csnn1)C1CCCC1 (stereo unspecified) returned procasp3 activ 1, VLA-4 inh -6, JMJD2C inh -3, procasp7 counter -3, Lipid droplet 40 and GRK2 inh 0.
Screening O=C(COc1ccccc1)Nc1cccc(-c2ccc(N3CCOCC3)nn2)c1 returned procasp3 activ 4, VLA-4 inh 2, JMJD2C inh -23, procasp7 counter 0, GRK2 inh 0, GRK2 CP1 1 and Aptamer quench SP 94.
Screening CNC[C@H](NC[C@@H](NCCCc1ccccc1)c1ccccc1)[C@H](C)O returned procasp3 activ 3, VLA-4 inh 20, JMJD2C inh 7, procasp7 counter -10, Lipid droplet 19 and GRK2 inh 0.
`CCn1c(SCC(=O)OC)nc2sc3c(c2c1=O)CCC3` gave procasp3 activ 7, VLA-4 inh -12, JMJD2C inh 3, procasp7 counter -9, GRK2 inh 9, GRK2 CP2 14 and FAM quench SP 100.
COCCNS(=O)(=O)c1cc(-c2nn(C)c(=O)c3ccccc23)ccc1C was read as procasp3 activ 5, VLA-4 inh 6, JMJD2C inh inactive, procasp7 counter 7 and GRK2 inh 0.
For O=C(COc1ccccc1Cl)Nc1ccc(S(=O)(=O)Nc2ccccn2)cc1 the results were procasp3 activ 8, VLA-4 inh 1, JMJD2C inh 9, procasp7 counter 5, Lipid droplet 0 and GRK2 inh 0.
Screening CC1Oc2ccccc2N(CC(=O)NCCCN2CCOCC2)C1=O (stereo unspecified) returned procasp3 activ 6, VLA-4 inh 0, JMJD2C inh -18, procasp7 counter 4, Lipid droplet -3 and GRK2 inh 0.
